This is an account of results in publication PMC4752335 (European journal of medicinal chemistry, 2015).

Series [1] has as its system panel of >90 biologically relevant receptors, enzymes and ion channels. The conditions noted are these: cited from earlier work.
The next series deals with FAAH and COX. To be noted: mice; cited from earlier work.
In a further series the test system is mouse models of IBD. To be noted: cited from earlier work.
The next series addresses T1, rat brain FAAH (Rattus norvegicus, UniProt P97612).
T1 sequence (P97612 1-579): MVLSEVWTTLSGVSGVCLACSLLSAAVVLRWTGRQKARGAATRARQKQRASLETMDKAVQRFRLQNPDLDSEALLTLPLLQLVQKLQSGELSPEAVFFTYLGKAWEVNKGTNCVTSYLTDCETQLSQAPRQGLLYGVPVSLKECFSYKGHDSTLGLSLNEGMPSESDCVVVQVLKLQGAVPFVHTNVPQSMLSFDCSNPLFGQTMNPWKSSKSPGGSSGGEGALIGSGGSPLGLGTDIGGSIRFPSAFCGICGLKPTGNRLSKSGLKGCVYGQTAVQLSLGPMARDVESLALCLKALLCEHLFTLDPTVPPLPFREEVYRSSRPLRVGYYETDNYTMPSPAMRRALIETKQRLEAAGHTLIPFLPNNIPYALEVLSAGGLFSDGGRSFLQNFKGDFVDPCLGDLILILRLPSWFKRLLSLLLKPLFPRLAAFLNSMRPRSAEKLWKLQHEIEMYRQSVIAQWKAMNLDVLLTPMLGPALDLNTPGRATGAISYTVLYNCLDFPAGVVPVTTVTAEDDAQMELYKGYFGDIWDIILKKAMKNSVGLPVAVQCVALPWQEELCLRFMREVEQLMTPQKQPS
The series can be described thus: In vitro rat FAAH radiometric assay. Format: biochemical.

The target in another series is T2, ovine COX-1 (Ovis aries, UniProt P05979).
T2 sequence (P05979 25-600): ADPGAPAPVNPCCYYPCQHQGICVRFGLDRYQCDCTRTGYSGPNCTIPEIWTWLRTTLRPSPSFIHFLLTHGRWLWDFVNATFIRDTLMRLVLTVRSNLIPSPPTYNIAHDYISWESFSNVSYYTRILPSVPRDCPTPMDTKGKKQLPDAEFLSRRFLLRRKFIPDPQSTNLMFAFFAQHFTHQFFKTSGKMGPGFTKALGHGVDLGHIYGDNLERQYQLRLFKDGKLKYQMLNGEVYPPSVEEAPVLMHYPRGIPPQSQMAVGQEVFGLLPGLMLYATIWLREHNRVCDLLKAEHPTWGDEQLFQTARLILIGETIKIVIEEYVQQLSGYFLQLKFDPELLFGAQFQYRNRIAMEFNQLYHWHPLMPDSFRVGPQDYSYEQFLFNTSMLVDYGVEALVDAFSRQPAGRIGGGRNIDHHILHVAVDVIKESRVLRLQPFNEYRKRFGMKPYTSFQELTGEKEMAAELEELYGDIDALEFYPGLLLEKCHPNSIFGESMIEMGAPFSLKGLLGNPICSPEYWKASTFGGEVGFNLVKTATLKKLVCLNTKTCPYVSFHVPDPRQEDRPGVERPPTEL
The series can be described thus: In vitro COX assay. The conditions noted are these: for increase in potency toward COX-1: compared to 10a; for decrease in potency toward COX-1: compared to 10r. Type of series: biochemical.

The test system of series [2] is COX products (6-keto-PGF1α, TXB2) and FAAH substrate OEA in plasma. Type of series: in vivo. To be noted: mice, 1 mg/kg intravenous, 1 h, vs vehicle. The gist of the method: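 Mice, randomised in groups of 6 and handled blind, were decapitated under anaesthesia 1 h after a 1 mg/kg intravenous dose. Heparinised cardiac blood (0.3 mL) was spun at 2000×g for 30 min to give plasma. OEA was extracted with cold acetone containing [²H₄]-OEA and quantified by LC/MS (MRM) against a 1 nM–10 µM calibration curve. 6-keto-PGF1α and […] were measured by ELISA kit. Values are mean ± s.e.m. (n=6), compared with vehicle by two-tailed Student's t test.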

Series [3] concerns panel of >90 biologically relevant receptors, enzymes and ion channels. The series can be described thus: Off-target panel of >90 biologically relevant targets. The conditions noted are these: Table S1.
For another series, the target named is T3, human recombinant COX-2 (Homo sapiens, UniProt P35354).
T3 sequence (P35354 18-604): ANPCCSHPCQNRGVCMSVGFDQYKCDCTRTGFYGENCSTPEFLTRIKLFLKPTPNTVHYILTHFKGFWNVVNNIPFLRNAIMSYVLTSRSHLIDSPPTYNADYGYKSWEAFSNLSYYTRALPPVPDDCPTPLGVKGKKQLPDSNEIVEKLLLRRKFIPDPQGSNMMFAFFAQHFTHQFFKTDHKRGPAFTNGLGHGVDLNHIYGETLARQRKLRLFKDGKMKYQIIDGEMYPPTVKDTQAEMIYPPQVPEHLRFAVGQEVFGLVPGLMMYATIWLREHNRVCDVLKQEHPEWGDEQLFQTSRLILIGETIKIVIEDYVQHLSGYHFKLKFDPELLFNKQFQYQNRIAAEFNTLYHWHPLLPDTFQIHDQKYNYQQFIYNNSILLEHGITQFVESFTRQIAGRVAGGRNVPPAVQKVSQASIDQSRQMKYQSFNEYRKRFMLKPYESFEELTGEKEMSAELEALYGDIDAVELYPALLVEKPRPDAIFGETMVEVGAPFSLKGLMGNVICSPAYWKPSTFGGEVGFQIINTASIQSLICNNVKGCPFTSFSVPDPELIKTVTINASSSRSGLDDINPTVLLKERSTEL
The series can be described thus: In vitro COX assay. Format: biochemical. The conditions noted are these: compared to 10r.

For `CCCCCCNC(=O)Oc1cccc(-c2ccc(C(C)C(=O)O)cc2F)c1` (racemic) [Compound 10r, (±)-2-[3-fluoro-4-[3-(hexylcarbamoyloxy)phenyl]phenyl]propanoic acid], the “off-target activities on a panel of >90 biologically relevant targets” value in series [1] is reported as “no off-target activities”. Besides, the “engagement of intended targets after oral administration” value in the series with FAAH and COX is given as “effectively engages its intended targets”. Further, the “anti-inflammatory effects in mouse models of IBD” value with mouse models of IBD was “profound anti-inflammatory effects”. For the same molecule, in the series on mouse models of IBD (mouse), the COX-dependent gastric toxicity result was “without causing COX-dependent gastric toxicity”.
`CC(C(=O)O)c1ccc(-c2cccc(OC(=O)NCCC3CCCCC3)c2)c(F)c1` (racemic) [Compound 10f, (±)-2-[4-[3-(2-cyclohexylethylcarbamoyloxy)phenyl]-3-fluoro-phenyl]propanoic acid]: the “increase in potency toward FAAH” value on rat brain FAAH (compared to 10a) worked out at 400 fold. The “increase in potency toward COX-1” value on ovine COX-1 stood at 50 fold.
Take `CCCCCCNC(=O)Oc1cccc(-c2ccc(C(C)C(=O)O)cc2)c1` (racemic) [Compound 29e, (±)-2-[4-[3-(hexylcarbamoyloxy)phenyl]phenyl]propanoic acid]: the “increase in potency toward FAAH” value on rat brain FAAH (compared to 10r) turned out to be 10 fold.
In the case of `CC(C(=O)O)c1ccc(-c2cccc(OC(=O)NCC3CCCCC3)c2)c(F)c1` (racemic) [Compound 10e, (±)-2-[4-[3-(cyclohexylmethylcarbamoyloxy)phenyl]-3-fluoro-phenyl]propanoic acid], at rat brain FAAH (compared to 10a), the “increase in potency toward FAAH” value is recorded as 23 fold. Moreover, the “increase in potency toward COX-1” value on ovine COX-1 came to 10 fold.
Consider `CCCCCCNC(=O)Oc1cccc(-c2ccc([C@H](C)C(=O)O)cc2F)c1` [(+)-10r, (+)-2-[3-fluoro-4-[3-(hexylcarbamoyloxy)phenyl]phenyl]propanoic acid], for which, in series [2], the “plasma level of 6-keto-PGF1α (stable metabolite of prostacyclin)” value is listed as “lowered”, the “plasma level of TXB2 (stable metabolite of TXA2)” value is “lowered” and the “plasma level of the FAAH substrate OEA” value is “increased”. For the same molecule, the “off-target activities on a panel of >90 biologically relevant receptors, enzymes (including NAAA) and ion channels” value in series [3] is “no off-target activities”.
As for `CC(C(=O)O)c1ccc(-c2cccc(OC(=O)NC3CCC3)c2)c(F)c1` (racemic) [Compound 10c, (±)-2-[4-[3-(cyclobutylcarbamoyloxy)phenyl]-3-fluoro-phenyl]propanoic acid], the “loss in potency against FAAH” value on rat brain FAAH (compared to 10a) was 10 fold. Further, on ovine COX-1, the “increase in potency toward COX-1” value was 10 fold.
`CC(C(=O)O)c1ccc(-c2cccc(OC(=O)NCc3ccccc3)c2)c(F)c1` (racemic) [Compound 10j, (±)-2-[4-[3-(benzylcarbamoyloxy)phenyl]-3-fluoro-phenyl]propanoic acid]: on rat brain FAAH (compared to 10i), the “increase in potency toward FAAH” value stood at 10 fold.
Consider `CCCCCCNC(=O)Oc1ccccc1-c1ccc(C(C)C(=O)O)cc1F` (racemic) [Compound 15a, (±)-2-[3-fluoro-4-[2-(hexylcarbamoyloxy)phenyl]phenyl]propanoic acid], for which, at rat brain FAAH (compared to 10r), the “decrease in potency toward FAAH” value worked out at 70 fold. Moreover, the “decrease in potency toward COX-1” value at ovine COX-1 is reported as 60 fold.
On to `CCCCCCNC(=O)Oc1cccc(-c2ccc(CC(=O)O)cc2F)c1` [Compound 18b, 2-[3-fluoro-4-[3-(hexylcarbamoyloxy)phenyl]phenyl]acetic acid], for which, on rat brain FAAH (compared to 10r), the “decrease in potency toward FAAH” value is 2 fold. For the same molecule, the “decrease in potency toward COX-1” value on ovine COX-1 is on record as 180 fold.
Regarding `CCCCCCNC(=O)Oc1cccc(-c2ccc(C(C)CO)cc2F)c1` (racemic) [Compound 12, (±)-[3-[2-fluoro-4-(2-hydroxy-1-methyl-ethyl)phenyl]phenyl] N-hexylcarbamate], the “increase in potency toward FAAH” value at rat brain FAAH (compared to 10r) was 10 fold. In addition, the “decrease in potency toward COX-1” value at ovine COX-1 was found to be 100 fold.
For `CCCCCCNC(=O)Oc1cccc(-c2ccc(C(=O)O)cc2F)c1` [Compound 21c, 3-fluoro-4-[3-(hexylcarbamoyloxy)phenyl]benzoic acid], the “decrease in potency toward FAAH” value at rat brain FAAH (compared to 10r) is 3 fold.
Turning to `CCCCCCNC(=O)Oc1cccc(-c2ccc(C(C)C(=O)O)cc2C(F)(F)F)c1` (racemic) [Compound 29c, (±)-2-[4-[3-(hexylcarbamoyloxy)phenyl]-3-(trifluoromethyl)phenyl]propanoic acid], the “increase in potency toward FAAH” value at rat brain FAAH (compared to 10r) is listed as 6 fold. At human recombinant COX-2, the “increase in potency toward COX-2” value amounted to 2 fold.
